Values after ≈ are worked out from the molar mass of the structure shown.
Experiments:
Staphylococcus aureus [1] = assay: Antimicrobial activity against methicillin-susceptible Staphylococcus aureus […] infected in human THP-1 cells assessed as bacterial count per mg of cell protein at high extracellular compound concentration after 24 hrs at pH 7.4; type: functional
Outline: (§1)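 Human THP-1 macrophage-like cells were infected with S. aureus to a postphagocytosis inoculum of 1.5 × 10^6 to 3.0 × 10^6 CFU/mg cell protein. Cells were then exposed 24 h to increasing extracellular antibiotic concentrations. Response was the log10 CFU change per mg protein from the postphagocytosis inoculum, n = 3. A Hill function was fitted on log-transformed axes. E0 and Emax were extrapolated to infinitely low and high concentrations. Cs was read by graphical interpolation. Concentrations were expressed as multiples of the broth MIC at pH 5.5 or pH 7.4.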

Staphylococcus aureus [2] = assay: Bacteriostatic activity against Panton-valentine leucocidin-positive community-acquired methicillin-resistant Staphylococcus aureus isolate MEH2225605 infected in human THP-1 cells assessed as change in bacterial count after 24 hrs at pH 5.5; type: functional
Outline: (§2)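 THP-1 macrophages infected as described previously, with a postphagocytosis inoculum of 1.5 × 10⁶ to 3.0 × 10⁶ CFU/mg cell protein. Cells were exposed 24 h to increasing extracellular antibiotic concentrations. Response is the change in log10 CFU/mg protein from the inoculum (n = 3), fitted to a Hill function. E0 and Emax were extrapolated to infinitely low and high concentrations. EC50 and static concentration (graphical interpolation) are expressed as multiples of the broth MIC at pH 5.5 or 7.4.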

Staphylococcus aureus [3] = assay: Antimicrobial activity against hospital-acquired methicillin-resistant Staphylococcus aureus […] infected in human THP-1 cells assessed as bacterial count per mg of cell protein at high extracellular compound concentration after 24 hrs; type: functional; outline: as §2
Staphylococcus aureus [4] = assay: Antimicrobial activity against Panton-valentine leucocidin-positive community-acquired methicillin-resistant Staphylococcus aureus N4090440 infected in human THP-1 cells assessed as bacterial count per mg of cell protein at low extracellular compound concentration after 24 hrs at pH 5.5; type: functional; settings: pooled result: one value given for 6 cell lines, strains, targets or settings
Outline: (§3)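 THP-1 human macrophages infected with S. aureus (postphagocytosis inoculum 1.5 × 10^6 to 3.0 × 10^6 CFU/mg cell protein), then incubated 24 h with increasing extracellular antibiotic concentrations. Change in log10 CFU/mg cell protein from the postphagocytosis inoculum, n = 3. Hill function fitted on log-transformed data. Low-concentration value (E0) and high-concentration value (Emax) are extrapolated. Where a pH is given, concentrations are expressed as multiples of the broth MIC at that pH.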

Staphylococcus aureus [5] = assay: Antimicrobial activity against Panton-valentine leucocidin-positive community-acquired methicillin-resistant Staphylococcus aureus STA 228 infected in human THP-1 cells assessed as change in bacterial count after 24 hrs; type: functional, organism-based; settings: STA 228, THP-1, 24 h; outline: as §3
Staphylococcus aureus [6] = assay: Antimicrobial activity against methicillin-susceptible Staphylococcus aureus […] infected in human THP-1 cells assessed as change in bacterial count after 24 hrs; type: functional, organism-based; settings: THP-1, 24 h; outline: as §2
Staphylococcus aureus [7] = assay: Bacteriostatic activity against Panton-valentine leucocidin-positive community-acquired methicillin-resistant Staphylococcus aureus N4090440 infected in human THP-1 cells assessed as change in bacterial count after 24 hrs at pH 5.5; type: functional; outline: as §2
Staphylococcus aureus [8] = assay: Antimicrobial activity against methicillin-susceptible Staphylococcus aureus ATCC 25923 infected in human keratinocytes assessed as change in bacterial count after 24 hrs; type: functional, organism-based; settings: ATCC 25923, 24 h
Outline: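 Primary human skin keratinocytes were grown in defined keratinocyte serum-free medium and infected with S. aureus to 1.5 × 10^6 to 3.0 × 10^6 CFU/mg cell protein. Cells were exposed 24 h to increasing extracellular concentrations. Response was the log10 CFU change from the postphagocytosis inoculum, fitted by a Hill equation with slope 1. Cs is the concentration giving CFU equal to the original inoculum, found by graphical interpolation.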

Staphylococcus aureus [9] = assay: Antimicrobial activity against Panton-valentine leucocidin-positive community-acquired methicillin-resistant Staphylococcus aureus NRS192 infected in human THP-1 cells assessed as bacterial count per mg of cell protein at high extracellular compound concentration after 24 hrs; type: functional; outline: as §3
Staphylococcus aureus [10] = assay: Antimicrobial activity against Panton-valentine leucocidin-positive community-acquired methicillin-resistant Staphylococcus aureus NRS192 infected in human THP-1 cells assessed as change in bacterial count after 24 hrs at pH 7.4; type: functional, organism-based; settings: NRS192, THP-1, 24 h; outline: as §3
Staphylococcus aureus [11] = assay: Antimicrobial activity against Panton-valentine leucocidin-positive community-acquired methicillin-resistant Staphylococcus aureus N4042228 infected in human THP-1 cells assessed as bacterial count per mg of cell protein at low extracellular compound concentration after 24 hrs; type: functional; outline: as §3
Staphylococcus aureus [12] = assay: Antimicrobial activity against hospital-acquired vancomycin-resistant Staphylococcus aureus VRS1 infected in human THP-1 cells assessed as bacterial count per mg of cell protein at low extracellular compound concentration after 24 hrs; type: functional; outline: as §2
Staphylococcus aureus [13] = assay: Ratio of MIC for beta-lactamase-negative methicillin-susceptible Staphylococcus aureus ATCC 25923 by microdilution method at pH 7.4 to ratio of MIC for beta-lactamase-negative methicillin-susceptible Staphylococcus aureus ATCC 25923 by microdilution method at pH 5.5; type: functional
Outline: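 MICs were measured by broth microdilution, with the broth adjusted to pH 7.4 or pH 5.5 before inoculation. pH was confirmed at the end of the assay to within ±0.1 unit. The value is the fold decrease in MIC between pH 7.4 and pH 5.5.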

Staphylococcus aureus [14] = assay: Antimicrobial activity against hospital-acquired methicillin-resistant Staphylococcus aureus ATCC 33591 infected in human THP-1 cells assessed as change in bacterial count after 24 hrs at pH 7.4; type: functional, organism-based; settings: ATCC 33591, THP-1, 24 h; outline: as §2
Staphylococcus aureus [15] = assay: Antimicrobial activity against Panton-valentine leucocidin-positive community-acquired methicillin-resistant Staphylococcus aureus isolate MEH2225605 infected in human THP-1 cells assessed as bacterial count per mg of cell protein at low extracellular compound concentration after 24 hrs; type: functional; outline: as §3
Staphylococcus aureus [16] = assay: Antimicrobial activity against Panton-valentine leucocidin-positive community-acquired methicillin-resistant Staphylococcus aureus STA 44 infected in human THP-1 cells assessed as bacterial count per mg of cell protein at high extracellular compound concentration after 24 hrs; type: functional; outline: as §3
Staphylococcus aureus [17] = assay: Antimicrobial activity against Panton-valentine leucocidin-positive community-acquired methicillin-resistant Staphylococcus aureus NRS192 infected in human THP-1 cells assessed as bacterial count per mg of cell protein at low extracellular compound concentration after 24 hrs; type: functional; outline: as §3
Staphylococcus aureus [18] = assay: Antimicrobial activity against methicillin-susceptible Staphylococcus aureus NRS52 infected in human THP-1 cells assessed as bacterial count per mg of cell protein at high extracellular compound concentration after 24 hrs at pH 7.4; type: functional; outline: as §1

Which log10cfu (Staphylococcus aureus [1]) does the source give for `Nc1nc(/C(=N/O)C(=O)N[C@@H]2C(=O)N3C(C(=O)O)=C(/C=C4\CCN([C@@H]5CCNC5)C4=O)CS[C@H]23)ns1` [CEFTOBIPROLE] here?
Its log10cfu is -1.04.

And the Activity (Staphylococcus aureus [2])?
The Activity was 1.45 × MIC.

What about the log10cfu (Staphylococcus aureus [3]) of the same compound?
The log10cfu was -0.9.

And the log10cfu (Staphylococcus aureus [4])?
The log10cfu was 2.78.

What about the EC50 (Staphylococcus aureus [5]) of the same compound?
Its EC50 is 0.88 µg/mL (≈ 1.65 µM).

And the EC50 (Staphylococcus aureus [6])?
Its EC50 is 0.07 µg/mL (≈ 0.131 µM).

What about the Activity (Staphylococcus aureus [7]) of the same compound?
Its Activity is 1.45 × MIC.

And the EC50 (Staphylococcus aureus [8])?
The EC50 was 0.35 µg/mL (≈ 0.655 µM).

And the log10cfu (Staphylococcus aureus [9])?
The log10cfu was -0.89.

And the EC50 (Staphylococcus aureus [10])?
The EC50 was 0.33 ×MIC.

What about the log10cfu (Staphylococcus aureus [11]) of the same compound?
Its log10cfu is 3.45.

What about the log10cfu (Staphylococcus aureus [12]) of the same compound?
The log10cfu was 2.57.

And the “fold change (FC)” value (Staphylococcus aureus [13])?
The value was 2.

What about the EC50 (Staphylococcus aureus [14]) of the same compound?
The EC50 was 0.28 ×MIC.

What about the log10cfu (Staphylococcus aureus [15]) of the same compound?
The log10cfu was 2.47.

What about the log10cfu (Staphylococcus aureus [16]) of the same compound?
Its log10cfu is -1.02.

And the log10cfu (Staphylococcus aureus [17])?
The log10cfu was 2.68.

What about the log10cfu (Staphylococcus aureus [18]) of the same compound?
The log10cfu was -1.04.
